Laboratory results from ChEMBL document CHEMBL1128519, “Semisynthetic chemical modification of the antifungal lipopeptide echinocandin B (ECB): structure-activity studies of the lipophilic and geometric parameters of polyarylated acyl analogs of ECB” (J Med Chem, 1995).
In brackets after ≈: the same amount, converted by molar mass. Numbered stars: 1 amine (or outer) side, 2 acyl side, 3 side chain; on linkers, the order of the positions; unused ones are H or OH. Bridge positions count the residues as written; N and C are the ends. Square brackets hold non-standard residues; d marks the D form. Peptide text beside a SMILES is read from it. * marks the point of attachment. Orn(4R-OH,5R-OH) = O=C([C@H](C[C@@H](O)[C@@H](O)N[*:3])N[*:1])[*:2]; hTyr(3S-OH,4S-OH) = N[C@H](C(=O)O)[C@H](O)[C@@H](O)c1ccc(O)cc1; Pro(3S-OH,4S-Me) = C[C@H]1CN[C@H](C(=O)O)[C@H]1O; X25 = CCCCCCCCCCCCC(Oc1ccc(-c2ccccc2)cc1)C(=O)*; X18 = O=C(c1ccc(C#Cc2ccc(-c3ccccc3)cc2)cc1)*; X11 = CCC(CC)COc1ccc(-c2ccc(C(=O)*)cc2)cc1; X13 = O=C(CCCCCCCCCCOc1ccc(-c2ccccc2)cc1)*; X22 = O=C(c1ccc(-c2ccc(OCC3CCCC3)cc2)cc1)*; X24 = CCCCC(Oc1ccc(-c2ccccc2)cc1)C(=O)*; X10 = CCCCc1ccc(COc2ccc(C(=O)*)cc2)cc1; X26 = CCCCOc1ccc(Cc2ccc(C(=O)*)cc2)cc1; X28 = CCCCOc1ccc(Oc2ccc(C(=O)*)cc2)cc1; X23 = O=C(CCCCCOc1ccc(-c2ccccc2)cc1)*; X27 = CCCCCCCCCCOc1cc2ccccc2cc1C(=O)*; X12 = CCCCCCCCCCOCCOc1ccc(C(=O)*)cc1; X15 = CCCCCCOc1ccc2cc(C(=O)*)ccc2c1; X19 = CCCCCCCCOCCOc1ccc(C(=O)*)cc1; X30 = CCCCCCOc1cc2ccccc2cc1C(=O)*; Hyp = O=C(O)[C@@H]1C[C@@H](O)CN1; X29 = CCCCCOCCOc1ccc(C(=O)*)cc1

How the values were obtained:
Candida albicans [1] = experiment: Antifungal activity against Candida albicans; format: functional
Procedure, shortened: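 Broth microdilution, C. albicans A26 (ATCC 62342) grown on Sabouraud dextrose agar at 35 °C; inoculum 1 × 10^5 conidia/mL in antibiotic 3 broth. Compounds dissolved at 1.0 mg/mL in methanol, 2-fold serial dilutions from 80 µg/mL, duplicate. Read after 48 h at 35 °C. MIC = lowest concentration completely inhibiting visible growth.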

[2] = target: Beta-1,3-glucan synthase (Candida albicans) (UniProt O13428); experiment: In vitro inhibition of glucan synthase obtained from Candida albicans at a concentration of 10 ug/mL.
Procedure, shortened: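 Purified, solubilized β-(1,3)-D-glucan synthase prepared from C. albicans. Percent inhibition measured at 10 µg/mL compound, single determination.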

Candida albicans [3] = experiment: In vivo antifungal activity administered intraperitoneally against Candida albicans infections in mice.; format: functional; conditions: ip
Procedure, shortened: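 Male ICR mice (18-20 g), X-irradiated with 400 r 24 h before iv tail-vein infection with 2 × 10^6 C. albicans A26 cells in saline. Compounds suspended in β-cyclodextrin, given parenterally at 0, 4, 24 and 48 h post-infection. 10 mice per dose, top dose 10 mg/kg with 2-fold dilutions down to 0.039 mg/kg. 7-day survival; ED50 by Reed-Muench.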

Beta-1,3-glucan synthase (Candida albicans), sequence (O13428 as listed by the source): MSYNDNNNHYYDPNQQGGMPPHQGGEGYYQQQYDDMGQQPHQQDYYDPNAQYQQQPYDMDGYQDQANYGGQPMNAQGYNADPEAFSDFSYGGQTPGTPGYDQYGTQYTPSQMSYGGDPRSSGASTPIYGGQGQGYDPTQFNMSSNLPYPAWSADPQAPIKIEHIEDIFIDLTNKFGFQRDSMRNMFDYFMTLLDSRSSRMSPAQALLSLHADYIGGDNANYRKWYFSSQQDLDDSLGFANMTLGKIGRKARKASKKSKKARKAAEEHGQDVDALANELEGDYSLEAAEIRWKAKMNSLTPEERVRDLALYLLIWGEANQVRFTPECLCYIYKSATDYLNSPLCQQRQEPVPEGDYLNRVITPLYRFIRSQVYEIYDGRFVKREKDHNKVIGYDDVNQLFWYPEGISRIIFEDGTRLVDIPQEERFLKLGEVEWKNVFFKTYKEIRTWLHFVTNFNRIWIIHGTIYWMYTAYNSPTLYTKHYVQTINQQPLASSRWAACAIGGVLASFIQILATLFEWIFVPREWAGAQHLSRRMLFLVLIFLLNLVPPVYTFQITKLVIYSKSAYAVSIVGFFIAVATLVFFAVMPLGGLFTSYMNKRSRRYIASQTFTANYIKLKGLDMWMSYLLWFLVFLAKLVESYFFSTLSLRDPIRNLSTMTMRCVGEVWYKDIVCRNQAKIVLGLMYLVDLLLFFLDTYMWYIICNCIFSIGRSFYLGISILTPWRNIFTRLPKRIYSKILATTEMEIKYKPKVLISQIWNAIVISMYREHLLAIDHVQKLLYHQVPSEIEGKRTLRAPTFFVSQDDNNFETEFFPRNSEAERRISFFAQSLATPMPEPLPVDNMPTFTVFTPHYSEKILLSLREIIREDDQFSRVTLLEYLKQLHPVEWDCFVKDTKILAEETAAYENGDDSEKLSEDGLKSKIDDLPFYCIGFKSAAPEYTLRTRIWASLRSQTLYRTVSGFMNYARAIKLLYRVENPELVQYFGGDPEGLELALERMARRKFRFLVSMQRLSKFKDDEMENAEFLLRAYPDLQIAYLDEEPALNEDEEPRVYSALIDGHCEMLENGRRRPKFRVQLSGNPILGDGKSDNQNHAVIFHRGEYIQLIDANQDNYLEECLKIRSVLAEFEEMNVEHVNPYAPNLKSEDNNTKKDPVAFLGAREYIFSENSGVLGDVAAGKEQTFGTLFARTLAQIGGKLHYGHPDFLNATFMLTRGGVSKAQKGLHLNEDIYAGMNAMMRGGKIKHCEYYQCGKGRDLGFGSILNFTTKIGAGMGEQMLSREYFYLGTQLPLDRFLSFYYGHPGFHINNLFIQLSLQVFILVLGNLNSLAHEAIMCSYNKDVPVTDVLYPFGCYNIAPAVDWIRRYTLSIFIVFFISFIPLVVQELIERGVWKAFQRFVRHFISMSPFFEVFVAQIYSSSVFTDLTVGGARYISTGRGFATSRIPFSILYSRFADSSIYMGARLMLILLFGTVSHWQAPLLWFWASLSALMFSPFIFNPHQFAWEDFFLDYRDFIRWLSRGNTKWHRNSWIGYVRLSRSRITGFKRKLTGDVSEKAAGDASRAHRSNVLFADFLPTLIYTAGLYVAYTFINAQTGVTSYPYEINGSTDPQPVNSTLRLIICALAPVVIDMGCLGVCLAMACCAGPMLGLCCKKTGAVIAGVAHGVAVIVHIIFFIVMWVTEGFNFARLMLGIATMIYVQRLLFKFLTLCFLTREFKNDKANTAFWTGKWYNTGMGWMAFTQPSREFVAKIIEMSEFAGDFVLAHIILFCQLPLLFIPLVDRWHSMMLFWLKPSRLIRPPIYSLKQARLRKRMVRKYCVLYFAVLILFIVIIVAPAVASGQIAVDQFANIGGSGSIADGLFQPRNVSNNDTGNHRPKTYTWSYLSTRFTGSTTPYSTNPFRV

SMILES	MIC (Candida albicans [1]) [µg/mL]	inhibition [2] [%]	ED50 (Candida albicans [3]) [mg/kg]
CCCCc1ccc(COc2ccc(C(=O)N[C@H]3C[C@@H](O)[C@@H](O)NC(=O)[C@@H]4[C@@H](O)[C@@H](C)CN4C(=O)[C@H]([C@@H](C)O)NC(=O)[C@H]([C@H](O)[C@@H](O)c4ccc(O)cc4)NC(=O)[C@@H]4C[C@@H](O)CN4C(=O)[C@H]([C@@H](C)O)NC3=O)cc2)cc1 (X10-[Orn(4R-OH,5R-OH)]T[Hyp][hTyr(3S-OH,4S-OH)]T[Pro(3S-OH,4S-Me)]; lactam 1-C)	0.156 (≈ 0.147 µM)	68.9	6.7
CCC(CC)COc1ccc(-c2ccc(C(=O)N[C@H]3C[C@@H](O)[C@@H](O)NC(=O)[C@@H]4[C@@H](O)[C@@H](C)CN4C(=O)[C@H]([C@@H](C)O)NC(=O)[C@H]([C@H](O)[C@@H](O)c4ccc(O)cc4)NC(=O)[C@@H]4C[C@@H](O)CN4C(=O)[C@H]([C@@H](C)O)NC3=O)cc2)cc1 (X11-[Orn(4R-OH,5R-OH)]T[Hyp][hTyr(3S-OH,4S-OH)]T[Pro(3S-OH,4S-Me)]; lactam 1-C)	0.039 (≈ 0.0362 µM)	–	4.6
CCCCCCCCCCOCCOc1ccc(C(=O)N[C@H]2C[C@@H](O)[C@@H](O)NC(=O)[C@@H]3[C@@H](O)[C@@H](C)CN3C(=O)[C@H]([C@@H](C)O)NC(=O)[C@H]([C@H](O)[C@@H](O)c3ccc(O)cc3)NC(=O)[C@@H]3C[C@@H](O)CN3C(=O)[C@H]([C@@H](C)O)NC2=O)cc1 (X12-[Orn(4R-OH,5R-OH)]T[Hyp][hTyr(3S-OH,4S-OH)]T[Pro(3S-OH,4S-Me)]; lactam 1-C)	0.625 (≈ 0.567 µM)	71.4	9.5
C[C@@H](O)[C@@H]1NC(=O)[C@H]([C@H](O)[C@@H](O)c2ccc(O)cc2)NC(=O)[C@@H]2C[C@@H](O)CN2C(=O)[C@H]([C@@H](C)O)NC(=O)[C@@H](NC(=O)CCCCCCCCCCOc2ccc(-c3ccccc3)cc2)C[C@@H](O)[C@@H](O)NC(=O)[C@@H]2[C@@H](O)[C@@H](C)CN2C1=O (X13-[Orn(4R-OH,5R-OH)]T[Hyp][hTyr(3S-OH,4S-OH)]T[Pro(3S-OH,4S-Me)]; lactam 1-C)	0.02 (≈ 0.0176 µM)	80.2	7.4
CCCCCCOc1ccc2cc(C(=O)N[C@H]3C[C@@H](O)[C@@H](O)NC(=O)[C@@H]4[C@@H](O)[C@@H](C)CN4C(=O)[C@H]([C@@H](C)O)NC(=O)[C@H]([C@H](O)[C@@H](O)c4ccc(O)cc4)NC(=O)[C@@H]4C[C@@H](O)CN4C(=O)[C@H]([C@@H](C)O)NC3=O)ccc2c1 (X15-[Orn(4R-OH,5R-OH)]T[Hyp][hTyr(3S-OH,4S-OH)]T[Pro(3S-OH,4S-Me)]; lactam 1-C)	0.039 (≈ 0.0371 µM)	77.7	2.8
C[C@@H](O)[C@@H]1NC(=O)[C@H]([C@H](O)[C@@H](O)c2ccc(O)cc2)NC(=O)[C@@H]2C[C@@H](O)CN2C(=O)[C@H]([C@@H](C)O)NC(=O)[C@@H](NC(=O)c2ccc(C#Cc3ccc(-c4ccccc4)cc3)cc2)C[C@@H](O)[C@@H](O)NC(=O)[C@@H]2[C@@H](O)[C@@H](C)CN2C1=O (X18-[Orn(4R-OH,5R-OH)]T[Hyp][hTyr(3S-OH,4S-OH)]T[Pro(3S-OH,4S-Me)]; lactam 1-C)	0.078 (≈ 0.0723 µM)	78.2	1.7
CCCCCCCCOCCOc1ccc(C(=O)N[C@H]2C[C@@H](O)[C@@H](O)NC(=O)[C@@H]3[C@@H](O)[C@@H](C)CN3C(=O)[C@H]([C@@H](C)O)NC(=O)[C@H]([C@H](O)[C@@H](O)c3ccc(O)cc3)NC(=O)[C@@H]3C[C@@H](O)CN3C(=O)[C@H]([C@@H](C)O)NC2=O)cc1 (X19-[Orn(4R-OH,5R-OH)]T[Hyp][hTyr(3S-OH,4S-OH)]T[Pro(3S-OH,4S-Me)]; lactam 1-C)	2.5 (≈ 2.33 µM)	54.8	4.4
C[C@@H](O)[C@@H]1NC(=O)[C@H]([C@H](O)[C@@H](O)c2ccc(O)cc2)NC(=O)[C@@H]2C[C@@H](O)CN2C(=O)[C@H]([C@@H](C)O)NC(=O)[C@@H](NC(=O)c2ccc(-c3ccc(OCC4CCCC4)cc3)cc2)C[C@@H](O)[C@@H](O)NC(=O)[C@@H]2[C@@H](O)[C@@H](C)CN2C1=O (X22-[Orn(4R-OH,5R-OH)]T[Hyp][hTyr(3S-OH,4S-OH)]T[Pro(3S-OH,4S-Me)]; lactam 1-C)	0.039 (≈ 0.0362 µM)	–	1.2
C[C@@H](O)[C@@H]1NC(=O)[C@H]([C@H](O)[C@@H](O)c2ccc(O)cc2)NC(=O)[C@@H]2C[C@@H](O)CN2C(=O)[C@H]([C@@H](C)O)NC(=O)[C@@H](NC(=O)CCCCCOc2ccc(-c3ccccc3)cc2)C[C@@H](O)[C@@H](O)NC(=O)[C@@H]2[C@@H](O)[C@@H](C)CN2C1=O (X23-[Orn(4R-OH,5R-OH)]T[Hyp][hTyr(3S-OH,4S-OH)]T[Pro(3S-OH,4S-Me)]; lactam 1-C)	1.25 (≈ 1.17 µM)	69.1	–
CCCCC(Oc1ccc(-c2ccccc2)cc1)C(=O)N[C@H]1C[C@@H](O)[C@@H](O)NC(=O)[C@@H]2[C@@H](O)[C@@H](C)CN2C(=O)[C@H]([C@@H](C)O)NC(=O)[C@H]([C@H](O)[C@@H](O)c2ccc(O)cc2)NC(=O)[C@@H]2C[C@@H](O)CN2C(=O)[C@H]([C@@H](C)O)NC1=O (stereo partly drawn) (X24-[Orn(4R-OH,5R-OH)]T[Hyp][hTyr(3S-OH,4S-OH)]T[Pro(3S-OH,4S-Me)]; lactam 1-C)	80 (≈ 75.2 µM)	55.1	–
CCCCCCCCCCCCC(Oc1ccc(-c2ccccc2)cc1)C(=O)N[C@H]1C[C@@H](O)[C@@H](O)NC(=O)[C@@H]2[C@@H](O)[C@@H](C)CN2C(=O)[C@H]([C@@H](C)O)NC(=O)[C@H]([C@H](O)[C@@H](O)c2ccc(O)cc2)NC(=O)[C@@H]2C[C@@H](O)CN2C(=O)[C@H]([C@@H](C)O)NC1=O (stereo partly drawn) (X25-[Orn(4R-OH,5R-OH)]T[Hyp][hTyr(3S-OH,4S-OH)]T[Pro(3S-OH,4S-Me)]; lactam 1-C)	0.312 (≈ 0.265 µM)	83	–
CCCCOc1ccc(Cc2ccc(C(=O)N[C@H]3C[C@@H](O)[C@@H](O)NC(=O)[C@@H]4[C@@H](O)[C@@H](C)CN4C(=O)[C@H]([C@@H](C)O)NC(=O)[C@H]([C@H](O)[C@@H](O)c4ccc(O)cc4)NC(=O)[C@@H]4C[C@@H](O)CN4C(=O)[C@H]([C@@H](C)O)NC3=O)cc2)cc1 (X26-[Orn(4R-OH,5R-OH)]T[Hyp][hTyr(3S-OH,4S-OH)]T[Pro(3S-OH,4S-Me)]; lactam 1-C)	> 20	43.4	–
CCCCCCCCCCOc1cc2ccccc2cc1C(=O)N[C@H]1C[C@@H](O)[C@@H](O)NC(=O)[C@@H]2[C@@H](O)[C@@H](C)CN2C(=O)[C@H]([C@@H](C)O)NC(=O)[C@H]([C@H](O)[C@@H](O)c2ccc(O)cc2)NC(=O)[C@@H]2C[C@@H](O)CN2C(=O)[C@H]([C@@H](C)O)NC1=O (X27-[Orn(4R-OH,5R-OH)]T[Hyp][hTyr(3S-OH,4S-OH)]T[Pro(3S-OH,4S-Me)]; lactam 1-C)	20 (≈ 18 µM)	40.6	–
CCCCOc1ccc(Oc2ccc(C(=O)N[C@H]3C[C@@H](O)[C@@H](O)NC(=O)[C@@H]4[C@@H](O)[C@@H](C)CN4C(=O)[C@H]([C@@H](C)O)NC(=O)[C@H]([C@H](O)[C@@H](O)c4ccc(O)cc4)NC(=O)[C@@H]4C[C@@H](O)CN4C(=O)[C@H]([C@@H](C)O)NC3=O)cc2)cc1 (X28-[Orn(4R-OH,5R-OH)]T[Hyp][hTyr(3S-OH,4S-OH)]T[Pro(3S-OH,4S-Me)]; lactam 1-C)	> 20	66.7	–
CCCCCOCCOc1ccc(C(=O)N[C@H]2C[C@@H](O)[C@@H](O)NC(=O)[C@@H]3[C@@H](O)[C@@H](C)CN3C(=O)[C@H]([C@@H](C)O)NC(=O)[C@H]([C@H](O)[C@@H](O)c3ccc(O)cc3)NC(=O)[C@@H]3C[C@@H](O)CN3C(=O)[C@H]([C@@H](C)O)NC2=O)cc1 (X29-[Orn(4R-OH,5R-OH)]T[Hyp][hTyr(3S-OH,4S-OH)]T[Pro(3S-OH,4S-Me)]; lactam 1-C)	> 20	17.1	–
CCCCCCOc1cc2ccccc2cc1C(=O)N[C@H]1C[C@@H](O)[C@@H](O)NC(=O)[C@@H]2[C@@H](O)[C@@H](C)CN2C(=O)[C@H]([C@@H](C)O)NC(=O)[C@H]([C@H](O)[C@@H](O)c2ccc(O)cc2)NC(=O)[C@@H]2C[C@@H](O)CN2C(=O)[C@H]([C@@H](C)O)NC1=O (X30-[Orn(4R-OH,5R-OH)]T[Hyp][hTyr(3S-OH,4S-OH)]T[Pro(3S-OH,4S-Me)]; lactam 1-C)	20 (≈ 19 µM)	19.4	–
